# Source: ChEMBL document CHEMBL3046278, “Design, synthesis and antifungal/insecticidal evaluation of novel cinnamide derivatives” (2011)
# System: Rhizoctonia solani
# Assay: Antifungal activity against Rhizoctonia solani assessed as inhibition of mycelium growth at 50 ug/ml relative to control
# Assay type: functional
# Method in brief: (§1)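 Mycelial growth inhibition on mycelial disks, compared with untreated control, using colony diameters: (control − treatment)/(control − disk diameter) × 100. Run twice, four replicates each.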
row,Compound,inhibition at 50 µg/mL [%]
1,Cc1ccc(/C(=C/C(=O)NCCc2ccccc2)c2ccncc2)cc1C,3.87
2,CCc1ccc(/C(=C/C(=O)NCCc2ccc(O)cc2)c2ccnc(Cl)c2)cc1,67.7
3,COc1ccc(CCNC(=O)/C=C(/c2ccc(C(C)(C)C)cc2)c2ccnc(Cl)c2)cc1OC,14.8
4,Cc1ccc(/C(=C/C(=O)NCCc2ccccc2)c2ccnc(Cl)c2)c(C)c1,4.52
5,Cc1ccc(/C(=C/C(=O)NCCc2ccc(O)cc2)c2ccnc(Cl)c2)cc1,72.9
6,CO/C=C(/C(=O)OC)c1ccccc1Oc1cc(Oc2ccccc2C#N)ncn1 [AZOXYSTROBIN],89
7,Cc1ccc(/C(=C/C(=O)NCCc2ccc(O)cc2)c2ccnc(Cl)c2)c(C)c1,13.6
8,CCc1ccc(/C(=C/C(=O)NCCc2ccccc2)c2ccncc2)cc1,9.68
9,Cc1ccc(/C(=C/C(=O)NCCc2ccc(O)cc2)c2ccncc2)cc1C,16.1
10,CC(C)(C)c1ccc(/C(=C/C(=O)N2CCOCC2)c2ccnc(Cl)c2)cc1 [PYRIMORPH],97.2
11,N#Cc1c(Cl)c(Cl)c(Cl)c(C#N)c1Cl [CHLOROTHALONIL],75.5
12,Cc1ccc(/C(=C/C(=O)NCCc2ccccc2)c2ccncc2)cc1,15.5
13,Cc1ccc(/C(=C/C(=O)NCCc2ccc(O)cc2)c2ccnc(Cl)c2)cc1C,91

# System: Bursaphelenchus xylophilus
# Assay: Nematicidal activity against Bursaphelenchus xylophilus assessed as mortality at 200 mg/L after 72 hr relative to control
# Assay type: functional
# Method in brief: (§2)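 Compounds dissolved in acetone and diluted with distilled water to a 200 mg L-1 working solution. Distilled water served as blank, triplicate. Mortality counted at 24, 48 and 72 h, then corrected against the negative control with Abbott's formula.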
row,Compound,Activity [%]
1,Cc1ccc(/C(=C/C(=O)NCCc2ccccc2)c2ccncc2)cc1C,49.07
2,CCc1ccc(/C(=C/C(=O)NCCc2ccc(O)cc2)c2ccnc(Cl)c2)cc1,43.97
3,COc1ccc(CCNC(=O)/C=C(/c2ccc(C(C)(C)C)cc2)c2ccnc(Cl)c2)cc1OC,45.15
4,Cc1ccc(/C(=C/C(=O)NCCc2ccccc2)c2ccnc(Cl)c2)c(C)c1,27.91
5,Cc1ccc(/C(=C/C(=O)NCCc2ccc(O)cc2)c2ccnc(Cl)c2)cc1,14.2
6,Cc1ccc(/C(=C/C(=O)NCCc2ccc(O)cc2)c2ccnc(Cl)c2)c(C)c1,54.16
7,CCc1ccc(/C(=C/C(=O)NCCc2ccccc2)c2ccncc2)cc1,8.71
8,Cc1ccc(/C(=C/C(=O)NCCc2ccc(O)cc2)c2ccncc2)cc1C,32.22
9,Cc1ccc(/C(=C/C(=O)NCCc2ccccc2)c2ccncc2)cc1,18.11
10,Cc1ccc(/C(=C/C(=O)NCCc2ccc(O)cc2)c2ccnc(Cl)c2)cc1C,23.99

# System: Bursaphelenchus xylophilus
# Assay: Nematicidal activity against Bursaphelenchus xylophilus assessed as mortality at 200 mg/L after 48 hr relative to control
# Assay type: functional
# Method in brief: as §2
row,Compound,Activity [%]
1,Cc1ccc(/C(=C/C(=O)NCCc2ccccc2)c2ccncc2)cc1C,47.67
2,CCc1ccc(/C(=C/C(=O)NCCc2ccc(O)cc2)c2ccnc(Cl)c2)cc1,33.6
3,COc1ccc(CCNC(=O)/C=C(/c2ccc(C(C)(C)C)cc2)c2ccnc(Cl)c2)cc1OC,38.82
4,Cc1ccc(/C(=C/C(=O)NCCc2ccccc2)c2ccnc(Cl)c2)c(C)c1,24.44
5,Cc1ccc(/C(=C/C(=O)NCCc2ccc(O)cc2)c2ccnc(Cl)c2)cc1,12.65
6,Cc1ccc(/C(=C/C(=O)NCCc2ccc(O)cc2)c2ccnc(Cl)c2)c(C)c1,44.71
7,CCc1ccc(/C(=C/C(=O)NCCc2ccccc2)c2ccncc2)cc1,8.23
8,Cc1ccc(/C(=C/C(=O)NCCc2ccc(O)cc2)c2ccncc2)cc1C,22.6
9,Cc1ccc(/C(=C/C(=O)NCCc2ccccc2)c2ccncc2)cc1,14.86
10,Cc1ccc(/C(=C/C(=O)NCCc2ccc(O)cc2)c2ccnc(Cl)c2)cc1C,14.86

# System: Colletotrichum lindemuthianum
# Assay: Antifungal activity against Colletotrichum lindemuthianum assessed as inhibition of mycelium growth at 50 ug/ml relative to control
# Assay type: functional
# Method in brief: as §1
row,Compound,inhibition at 50 µg/mL [%]
1,Cc1ccc(/C(=C/C(=O)NCCc2ccccc2)c2ccncc2)cc1C,17.2
2,CCc1ccc(/C(=C/C(=O)NCCc2ccc(O)cc2)c2ccnc(Cl)c2)cc1,24.6
3,COc1ccc(CCNC(=O)/C=C(/c2ccc(C(C)(C)C)cc2)c2ccnc(Cl)c2)cc1OC,22.4
4,Cc1ccc(/C(=C/C(=O)NCCc2ccccc2)c2ccnc(Cl)c2)c(C)c1,47
5,Cc1ccc(/C(=C/C(=O)NCCc2ccc(O)cc2)c2ccnc(Cl)c2)cc1,16.4
6,Cc1ccc(/C(=C/C(=O)NCCc2ccc(O)cc2)c2ccnc(Cl)c2)c(C)c1,21.6
7,CCc1ccc(/C(=C/C(=O)NCCc2ccccc2)c2ccncc2)cc1,37.3
8,Cc1ccc(/C(=C/C(=O)NCCc2ccc(O)cc2)c2ccncc2)cc1C,38.8
9,Cc1ccc(/C(=C/C(=O)NCCc2ccccc2)c2ccncc2)cc1,32.8
10,Cc1ccc(/C(=C/C(=O)NCCc2ccc(O)cc2)c2ccnc(Cl)c2)cc1C,35.8

# System: Botrytis cinerea
# Assay: Antifungal activity against Botryotinia fuckeliana assessed as inhibition of mycelium growth at 50 ug/ml relative to control
# Assay type: functional
# Method in brief: as §1
row,Compound,inhibition at 50 µg/mL [%]
1,Cc1ccc(/C(=C/C(=O)NCCc2ccccc2)c2ccncc2)cc1C,15
2,CCc1ccc(/C(=C/C(=O)NCCc2ccc(O)cc2)c2ccnc(Cl)c2)cc1,37
3,COc1ccc(CCNC(=O)/C=C(/c2ccc(C(C)(C)C)cc2)c2ccnc(Cl)c2)cc1OC,48
4,Cc1ccc(/C(=C/C(=O)NCCc2ccccc2)c2ccnc(Cl)c2)c(C)c1,43
5,Cc1ccc(/C(=C/C(=O)NCCc2ccc(O)cc2)c2ccnc(Cl)c2)cc1,33
6,CO/C=C(/C(=O)OC)c1ccccc1Oc1cc(Oc2ccccc2C#N)ncn1 [AZOXYSTROBIN],80
7,Cc1ccc(/C(=C/C(=O)NCCc2ccc(O)cc2)c2ccnc(Cl)c2)c(C)c1,38
8,CCc1ccc(/C(=C/C(=O)NCCc2ccccc2)c2ccncc2)cc1,48
9,Cc1ccc(/C(=C/C(=O)NCCc2ccc(O)cc2)c2ccncc2)cc1C,64
10,N#Cc1c(Cl)c(Cl)c(Cl)c(C#N)c1Cl [CHLOROTHALONIL],95
11,Cc1ccc(/C(=C/C(=O)NCCc2ccccc2)c2ccncc2)cc1,43
12,Cc1ccc(/C(=C/C(=O)NCCc2ccc(O)cc2)c2ccnc(Cl)c2)cc1C,54

# System: Bursaphelenchus xylophilus
# Assay: Nematicidal activity against Bursaphelenchus xylophilus assessed as mortality at 200 mg/L after 24 hr relative to control
# Assay type: functional
# Method in brief: as §2
row,Compound,Activity [%]
1,Cc1ccc(/C(=C/C(=O)NCCc2ccccc2)c2ccncc2)cc1C,28.7
2,CCc1ccc(/C(=C/C(=O)NCCc2ccc(O)cc2)c2ccnc(Cl)c2)cc1,14.73
3,COc1ccc(CCNC(=O)/C=C(/c2ccc(C(C)(C)C)cc2)c2ccnc(Cl)c2)cc1OC,4.33
4,Cc1ccc(/C(=C/C(=O)NCCc2ccccc2)c2ccnc(Cl)c2)c(C)c1,22.97
5,Cc1ccc(/C(=C/C(=O)NCCc2ccc(O)cc2)c2ccnc(Cl)c2)cc1,7.56
6,Cc1ccc(/C(=C/C(=O)NCCc2ccc(O)cc2)c2ccnc(Cl)c2)c(C)c1,12.22
7,CCc1ccc(/C(=C/C(=O)NCCc2ccccc2)c2ccncc2)cc1,7.56
8,Cc1ccc(/C(=C/C(=O)NCCc2ccc(O)cc2)c2ccncc2)cc1C,11.86
9,Cc1ccc(/C(=C/C(=O)NCCc2ccccc2)c2ccncc2)cc1,9.34
10,Cc1ccc(/C(=C/C(=O)NCCc2ccc(O)cc2)c2ccnc(Cl)c2)cc1C,3.97

# System: Sclerotinia sclerotiorum
# Assay: Antifungal activity against Sclerotinia sclerotiorum assessed as inhibition of mycelium growth at 50 ug/ml relative to control
# Assay type: functional
# Method in brief: as §1
row,Compound,inhibition at 50 µg/mL [%]
1,Cc1ccc(/C(=C/C(=O)NCCc2ccccc2)c2ccncc2)cc1C,2.7
2,CCc1ccc(/C(=C/C(=O)NCCc2ccc(O)cc2)c2ccnc(Cl)c2)cc1,17
3,COc1ccc(CCNC(=O)/C=C(/c2ccc(C(C)(C)C)cc2)c2ccnc(Cl)c2)cc1OC,53
4,Cc1ccc(/C(=C/C(=O)NCCc2ccccc2)c2ccnc(Cl)c2)c(C)c1,24
5,Cc1ccc(/C(=C/C(=O)NCCc2ccc(O)cc2)c2ccnc(Cl)c2)cc1,29
6,CO/C=C(/C(=O)OC)c1ccccc1Oc1cc(Oc2ccccc2C#N)ncn1 [AZOXYSTROBIN],100
7,Cc1ccc(/C(=C/C(=O)NCCc2ccc(O)cc2)c2ccnc(Cl)c2)c(C)c1,27
8,CCc1ccc(/C(=C/C(=O)NCCc2ccccc2)c2ccncc2)cc1,45
9,Cc1ccc(/C(=C/C(=O)NCCc2ccc(O)cc2)c2ccncc2)cc1C,27
10,CC(C)(C)c1ccc(/C(=C/C(=O)N2CCOCC2)c2ccnc(Cl)c2)cc1 [PYRIMORPH],79
11,N#Cc1c(Cl)c(Cl)c(Cl)c(C#N)c1Cl [CHLOROTHALONIL],70
12,Cc1ccc(/C(=C/C(=O)NCCc2ccccc2)c2ccncc2)cc1,16
13,Cc1ccc(/C(=C/C(=O)NCCc2ccc(O)cc2)c2ccnc(Cl)c2)cc1C,44

# System: Cytospora mali
# Assay: Antifungal activity against Valsa mali assessed as inhibition of mycelium growth at 50 ug/ml relative to control
# Assay type: functional
# Method in brief: as §1
row,Compound,inhibition at 50 µg/mL [%]
1,Cc1ccc(/C(=C/C(=O)NCCc2ccccc2)c2ccncc2)cc1C,18
2,CCc1ccc(/C(=C/C(=O)NCCc2ccc(O)cc2)c2ccnc(Cl)c2)cc1,24
3,COc1ccc(CCNC(=O)/C=C(/c2ccc(C(C)(C)C)cc2)c2ccnc(Cl)c2)cc1OC,18
4,Cc1ccc(/C(=C/C(=O)NCCc2ccccc2)c2ccnc(Cl)c2)c(C)c1,31
5,Cc1ccc(/C(=C/C(=O)NCCc2ccc(O)cc2)c2ccnc(Cl)c2)cc1,29
6,CO/C=C(/C(=O)OC)c1ccccc1Oc1cc(Oc2ccccc2C#N)ncn1 [AZOXYSTROBIN],92
7,Cc1ccc(/C(=C/C(=O)NCCc2ccc(O)cc2)c2ccnc(Cl)c2)c(C)c1,26
8,CCc1ccc(/C(=C/C(=O)NCCc2ccccc2)c2ccncc2)cc1,30
9,Cc1ccc(/C(=C/C(=O)NCCc2ccc(O)cc2)c2ccncc2)cc1C,-2.3
10,N#Cc1c(Cl)c(Cl)c(Cl)c(C#N)c1Cl [CHLOROTHALONIL],88
11,Cc1ccc(/C(=C/C(=O)NCCc2ccccc2)c2ccncc2)cc1,36
12,Cc1ccc(/C(=C/C(=O)NCCc2ccc(O)cc2)c2ccnc(Cl)c2)cc1C,-6.3

# System: Phytophthora nicotianae
# Assay: Antifungal activity against Phytophthora parasitica assessed as inhibition of mycelium growth at 50 ug/ml relative to control
# Assay type: functional
# Method in brief: as §1
row,Compound,inhibition at 50 µg/mL [%]
1,Cc1ccc(/C(=C/C(=O)NCCc2ccccc2)c2ccncc2)cc1C,-9.68
2,CCc1ccc(/C(=C/C(=O)NCCc2ccc(O)cc2)c2ccnc(Cl)c2)cc1,28.2
3,COc1ccc(CCNC(=O)/C=C(/c2ccc(C(C)(C)C)cc2)c2ccnc(Cl)c2)cc1OC,-8.06
4,Cc1ccc(/C(=C/C(=O)NCCc2ccccc2)c2ccnc(Cl)c2)c(C)c1,11.3
5,Cc1ccc(/C(=C/C(=O)NCCc2ccc(O)cc2)c2ccnc(Cl)c2)cc1,-18.5
6,CO/C=C(/C(=O)OC)c1ccccc1Oc1cc(Oc2ccccc2C#N)ncn1 [AZOXYSTROBIN],37.9
7,Cc1ccc(/C(=C/C(=O)NCCc2ccc(O)cc2)c2ccnc(Cl)c2)c(C)c1,-25
8,CCc1ccc(/C(=C/C(=O)NCCc2ccccc2)c2ccncc2)cc1,5.65
9,Cc1ccc(/C(=C/C(=O)NCCc2ccc(O)cc2)c2ccncc2)cc1C,14.5
10,N#Cc1c(Cl)c(Cl)c(Cl)c(C#N)c1Cl [CHLOROTHALONIL],63.7
11,Cc1ccc(/C(=C/C(=O)NCCc2ccccc2)c2ccncc2)cc1,-17.7
12,Cc1ccc(/C(=C/C(=O)NCCc2ccc(O)cc2)c2ccnc(Cl)c2)cc1C,-18.5
